Measured values as given in ChEMBL document CHEMBL1782055, “2,3-dideoxy hex-2-enopyranosid-4-uloses as promising new anti-tubercular agents: design, synthesis, biological evaluation and SAR studies” (Eur J Med Chem, 2011).
In brackets after ≈: the same amount, converted by molar mass. Activity calls are given as the source filed them. The rule behind the calls is not given here.

Assays:
[1] = system: Mycobacterium tuberculosis; experiment: Antitubercular activity against Mycobacterium tuberculosis H37Rv after 24 hrs by BACTEC radiometric susceptibility assay; format: functional
Outline: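 BACTEC radiometric assay in 7H12 (12B) medium with 14C-palmitic acid as substrate; 14CO2 output read daily as Growth Index (GI) at 37 °C ± 1 °C. H37Rv inoculum grown in 12B vial to GI around 300. Compounds dissolved in DMSO. Control vial held 1:100 diluted bacterial suspension. Reading continued until control GI reached 30 or more. Daily change in GI compared with control to set susceptibility and MIC.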

[2] = Selectivity index, ratio of CC50 for african green monkey Vero cells to MIC for Mycobacterium tuberculosis H37Rv; format: functional
[3] = Cytotoxicity against african green monkey Vero cells after 24 hrs by resazurin assay; format: cell-based; settings: chlorocebus sabaeus
Outline: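 Vero cells (ATCC CCL-81) seeded overnight at 1 × 10⁴–[…] cells/well in RPMI with 10% heat-inactivated FBS, 37 °C, 5% CO2. Exposed in triplicate to serial dilutions, 100 to 1.56 µg/mL. Resazurin (0.1%) added for 4–5 h. Read visually (purple to pink or colourless) and by fluorescence, excitation 530 nm, emission 590 nm.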

[4] = system: Mycobacterium tuberculosis; experiment: Antitubercular activity against Mycobacterium tuberculosis H37Rv at 50 ug/mL after 24 hrs by BACTEC radiometric susceptibility assay; format: functional, organism-based
[5] = system: Mycobacterium tuberculosis; experiment: Antitubercular activity against Mycobacterium tuberculosis H37Rv infected in mouse J774A.1 cells assessed as growth index at MIC after 8 days by BACTEC radiometric susceptibility assay; format: functional
Outline: (§1)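 J774A.1 murine macrophages infected with H37Rv (grown in 7H9 with BSA, dextrose, catalase, washed in serum-free RPMI) at MOI 1:20 for 6 h, 37 °C, 5% CO2. Seeded in triplicate, 5 × 10⁵ cells/well. Daily medium change with complete RPMI containing compound at 1× or 2× MIC. Cells lysed with 0.05% SDS on day 0 and day 6. Lysates inoculated into BACTEC vials, GI followed over 8 days.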

[6] = system: Mycobacterium tuberculosis; experiment: Antitubercular activity against drug-sensitive Mycobacterium tuberculosis 2280 after 24 hrs by BACTEC radiometric susceptibility assay; format: functional; settings: Mycobacterium tuberculosis, 2280, 24 h
[7] = system: Mycobacterium tuberculosis; experiment: Antitubercular activity against Mycobacterium tuberculosis H37Rv infected in mouse J774A.1 cells assessed as growth index at 2 times MIC after 8 days by BACTEC radiometric susceptibility assay; format: functional; outline: as §1
[8] = system: Mycobacterium tuberculosis; experiment: Antitubercular activity against Mycobacterium tuberculosis H37Rv at 25 ug/mL after 24 hrs by BACTEC radiometric susceptibility assay; format: functional, organism-based

| SMILES | MIC [1] | also measured |
| --- | --- | --- |
| CN[C@@H]1[C@H](O[C@H]2[C@H](O[C@H]3[C@H](O)[C@@H](O)[C@H](N=C(N)N)[C@@H](O)[C@@H]3N=C(N)N)O[C@@H](C)[C@]2(O)C=O)O[C@@H](CO)[C@H](O)[C@H]1O [STREPTOMYCIN] | 6 mg/L (≈ 10.3 µM) | – |
| CCCCCCCCCCO[C@@H]1C=C([C@H](O)c2ccc([N+](=O)[O-])cc2)C(=O)[C@@H](COC(C)=O)O1 | 25 mg/L (≈ 52.4 µM) | – |
| CCCCCCO[C@@H]1C=CC(=O)[C@@H](COC(=O)C(C)(C)C)O1 | 3.12 mg/L (≈ 10 µM) | Selectivity Index [2]: 0.48; CC50 at 24 h [3]: 4.8 µM |
| CCCCCCCCCCO[C@@H]1C=CC(=O)[C@@H](COC(C)=O)O1 | 6.25 mg/L (≈ 19.1 µM) | – |
| CC(C)CCO[C@@H]1C=C([C@H](O)c2ccc(C#N)cc2)C(=O)[C@@H](COC(=O)C(C)(C)C)O1 | 6.25 mg/L (≈ 14.6 µM) | – |
| CO[C@@H]1C=CC(=O)[C@@H](COC(=O)C(C)(C)C)O1 | 6.25 mg/L (≈ 25.8 µM) | – |
| CC(C)CCO[C@@H]1C=C(CO)C(=O)[C@@H](COC(=O)C(C)(C)C)O1 | 25 mg/L (≈ 76.1 µM) | – |
| CC(C)CCO[C@@H]1C=CC(=O)[C@@H](CO[Si](C)(C)C(C)(C)C)O1 | 12.5 mg/L (≈ 38 µM) | – |
| CC(=O)OCC1=C[C@@H](OCCC(C)C)O[C@H](COC(=O)C(C)(C)C)C1=O | – | Activity [4]: inactive |
| CC(C)CCO[C@@H]1C=C([C@H](O)c2ccc([N+](=O)[O-])cc2[N+](=O)[O-])C(=O)[C@@H](COC(=O)C(C)(C)C)O1 | 6.25 mg/L (≈ 12.6 µM) | – |
| CC(C)CCO[C@@H]1C=CC(=O)[C@@H](CC#N)O1 | 12.5 mg/L (≈ 56 µM) | – |
| CC(C)O[C@@H]1C=C(CO)C(=O)[C@@H](COC(=O)C(C)(C)C)O1 | 25 mg/L (≈ 83.2 µM) | – |
| O=C1C=C[C@@H](OCC2CC2)O[C@@H]1CO | 25 mg/L (≈ 126 µM) | – |
| CO[C@@H]1C=C([C@H](O)c2ccc(C#N)cc2)C(=O)[C@@H](COC(=O)C(C)(C)C)O1 | 12.5 mg/L (≈ 33.5 µM) | – |
| CC(C)O[C@@H]1C=CC(=O)[C@@H](CO)O1 | 25 mg/L (≈ 134 µM) | – |
| CCCCCCCCCCO[C@@H]1C=C[C@H](O)[C@@H](CO)O1 | – | Activity [4]: inactive |
| CCCCCCCCCCO[C@@H]1C=CC(=O)[C@@H](COC(=O)C(C)(C)C)O1 | 12.5 mg/L (≈ 33.9 µM) | – |
| CC(=O)OC[C@H]1O[C@H](OC(C)(C)C)C=CC1=O | 6.25 mg/L (≈ 25.8 µM) | – |
| CCCCCCCCCCO[C@@H]1C=C([C@H](O)c2ccc(C#N)cc2)C(=O)[C@@H](COC(=O)C(C)(C)C)O1 | 12.5 mg/L (≈ 25 µM) | – |
| CC(=O)OC[C@H]1O[C@H](OCCC(C)C)C=CC1=O | 0.78 mg/L (≈ 3.04 µM) | Selectivity Index [2]: 6.6; CC50 at 24 h [3]: 19.8 µM |
| CC(=O)OC[C@H]1O[C@H](OCCC(C)C)C=C([C@H](O)c2ccc([N+](=O)[O-])cc2[N+](=O)[O-])C1=O | 6.25 mg/L (≈ 13.8 µM) | – |
| CC(C)CCO[C@@H]1C=CC(=O)[C@@H](COC(=O)C(C)(C)C)O1 | 0.78 mg/L (≈ 2.61 µM) | Growth_index [5]: 10; Selectivity Index [2]: 13.5; CC50 at 24 h [3]: 36 µM; MIC [6]: 0.78 mg/L (≈ 2.61 µM); Growth_index [7]: 10 |
| CC(C)CCO[C@@H]1C=CC(=O)[C@@H](CO)O1 | 6.25 mg/L (≈ 29.2 µM) | – |

| SMILES | MIC [1] | also measured |
| --- | --- | --- |
| Cc1ccc(S(=O)(=O)OC[C@H]2O[C@H](OC(C)C)C=CC2=O)cc1 | 3.12 mg/L (≈ 9.18 µM) | Selectivity Index [2]: 1.4; CC50 at 24 h [3]: 13.4 µM |
| CCCCCO[C@@H]1C=CC(=O)[C@@H](COC(=O)C(C)(C)C)O1 | 1.56 mg/L (≈ 5.23 µM) | Selectivity Index [2]: 1.41; CC50 at 24 h [3]: 7.38 µM |
| CC(C)(C)O[C@@H]1C=CC(=O)[C@@H](CO)O1 | 25 mg/L (≈ 125 µM) | – |
| CCCCCCCCCCO[C@@H]1C=CC(=O)[C@@H](CO)O1 | 12.5 mg/L (≈ 44 µM) | – |
| CC(C)CO[C@@H]1C=CC(=O)[C@@H](COC(=O)C(C)(C)C)O1 | 3.12 mg/L (≈ 11 µM) | Selectivity Index [2]: 2.56; CC50 at 24 h [3]: 28.2 µM |
| COc1ccc(O[C@@H]2C=CC(=O)[C@@H](COC(=O)C(C)(C)C)O2)cc1 | 6.25 mg/L (≈ 18.7 µM) | – |
| CC(C)(C)C(=O)OC[C@H]1O[C@H](OCC2CC2)C=CC1=O | 3.12 mg/L (≈ 11.1 µM) | Selectivity Index [2]: 6.96; CC50 at 24 h [3]: 77.2 µM |
| CO[C@H]1/C=C/O[C@@]2(C)Oc3c(C)c(O)c4c(O)c(c(/C=N/N5CCN(C)CC5)c(O)c4c3C2=O)NC(=O)/C(C)=C\C=C\[C@H](C)[C@H](O)[C@@H](C)[C@@H](O)[C@@H](C)[C@H](OC(C)=O)[C@@H]1C [RIFAMPIN] | 2 mg/L (≈ 2.43 µM) | – |
| CO[C@@H]1C=CC(=O)[C@@H](CO)O1 | 25 mg/L (≈ 158 µM) | – |
| CC(C)CO[C@@H]1C=C([C@H](O)c2ccc(C#N)cc2)C(=O)[C@@H](COC(=O)C(C)(C)C)O1 | 6.25 mg/L (≈ 15 µM) | – |
| CC(=O)OC[C@H]1O[C@H](OCCC(C)C)C=C([C@H](O)c2ccc([N+](=O)[O-])cc2)C1=O | 3.12 mg/L (≈ 7.67 µM) | Selectivity Index [2]: 1.8; CC50 at 24 h [3]: 14.3 µM |
| CCCCO[C@@H]1C=CC(=O)[C@@H](COC(=O)C(C)(C)C)O1 | 3.12 mg/L (≈ 11 µM) | Selectivity Index [2]: 3.85; CC50 at 24 h [3]: 42.5 µM |
| CC(C)CCO[C@H]1O[C@H](COC(=O)C(C)(C)C)C(=O)[C@@H]2O[C@H]12 | 12.5 mg/L (≈ 39.8 µM) | – |
| CC(C)O[C@@H]1C=CC(=O)[C@@H](COC(=O)C(C)(C)C)O1 | 3.12 mg/L (≈ 11.6 µM) | Selectivity Index [2]: 1.09; CC50 at 24 h [3]: 12.5 µM |
| CO[C@@H]1C=CC(=O)[C@@H](COC(C)=O)O1 | 6.25 mg/L (≈ 31.2 µM) | – |
| CC(C)(C)O[C@@H]1C=CC(=O)[C@@H](COC(=O)C(C)(C)C)O1 | 6.25 mg/L (≈ 22 µM) | – |
| CC(C)CCO[C@@H]1C=C[C@H](O)[C@@H](CO)O1 | – | Activity [4]: inactive |
| CC(C)CO[C@@H]1C=CC(=O)[C@@H](CO)O1 | 12.5 mg/L (≈ 62.4 µM) | – |
| CC(=O)OC[C@H]1O[C@H](OC(C)C)C=CC1=O | 3.12 mg/L (≈ 13.7 µM) | Selectivity Index [2]: 7.6; CC50 at 24 h [3]: 104 µM |
| CC(C)O[C@@H]1C=C([C@H](O)c2ccc(C#N)cc2)C(=O)[C@@H](COC(=O)C(C)(C)C)O1 | 6.25 mg/L (≈ 15.6 µM) | – |
| Cc1ccc(S(=O)(=O)OC[C@H]2O[C@H](OC(C)C)C=C([C@H](O)c3ccc([N+](=O)[O-])cc3)C2=O)cc1 | 6.25 mg/L (≈ 12.7 µM) | – |
| COc1ccc(O[C@@H]2C=CC(=O)[C@@H](CO)O2)cc1 | – | Activity [8]: inactive |
